From ChEMBL document CHEMBL4428090, “Modeling, Synthesis, and Biological Evaluation of Potential Retinoid X Receptor (RXR)-Selective Agonists: Analogues of 4-[1-(3,5,5,8,8-Pentamethyl-5,6,7,8-tetrahydro-2-naphthyl)ethynyl]benzoic Acid (Bexarotene) and 6-(Ethyl(5,5,8,8-tetrahydronaphthalen-2-yl)amino)nicotinic Acid (NEt-TMN)” (J Med Chem, 2016)
Calls of active or inactive are those of the source. The rule behind the calls is not given here.

Biological target: T1, Retinoid X receptor (Homo sapiens) (UniProt P28702+P48443+P19793)
Assay: Agonist activity at human RXR binding domain and activation domain expressed in human HCT116 cells assessed as rexinoid activity at 25 nM incubated for 24 hrs by luciferase reporter gene based mammalian two-hybrid assay relative to bexarotene
Format: cell-based
Settings: not given
Method in brief: (§1)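 HCT-116 cells plated overnight (80,000/well, DMEM with 10% FBS), co-transfected for 24 h with human RXR binding-domain (bait) and activation-domain (prey) vectors, pFR-Luc Gal4 reporter and renilla control. Treated 24 h at 25, 100 or 1000 nM final; vehicle ethanol or DMSO 0.1%. Dual-luciferase read-out. Three independent assays in triplicate; bexarotene set to 100%.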

| Activity [%] | fold change (FC) | Structure (SMILES) |
| --- | --- | --- |
| 0.8 | – | C=C(c1ccc(S(=O)(=O)O)cc1)c1cc2c(cc1C)C(C)(C)CCC2(C)C |
| – | 2 | CCN(c1ccc(C(=O)O)cn1)c1cc2c(cc1C)C(C)(C)CCC2(C)C |

Biological target: T2, Retinoic acid receptor RXR-alpha/oxysterols receptor LXR-alpha (Homo sapiens, UniProt P19793+Q13133)
T2 sequence (P19793 whole entry): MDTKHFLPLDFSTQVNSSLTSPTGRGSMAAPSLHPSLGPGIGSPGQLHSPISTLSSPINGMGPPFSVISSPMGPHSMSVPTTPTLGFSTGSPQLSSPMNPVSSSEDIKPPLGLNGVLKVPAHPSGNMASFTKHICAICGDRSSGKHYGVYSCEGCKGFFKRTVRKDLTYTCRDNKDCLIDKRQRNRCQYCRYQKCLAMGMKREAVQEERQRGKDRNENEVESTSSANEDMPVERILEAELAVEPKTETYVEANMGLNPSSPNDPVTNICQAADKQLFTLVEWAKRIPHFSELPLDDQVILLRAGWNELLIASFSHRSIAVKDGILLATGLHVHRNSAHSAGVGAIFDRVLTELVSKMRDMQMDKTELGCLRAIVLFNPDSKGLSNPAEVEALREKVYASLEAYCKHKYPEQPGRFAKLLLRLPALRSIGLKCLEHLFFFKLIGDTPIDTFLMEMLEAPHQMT
T2 sequence (Q13133 whole entry): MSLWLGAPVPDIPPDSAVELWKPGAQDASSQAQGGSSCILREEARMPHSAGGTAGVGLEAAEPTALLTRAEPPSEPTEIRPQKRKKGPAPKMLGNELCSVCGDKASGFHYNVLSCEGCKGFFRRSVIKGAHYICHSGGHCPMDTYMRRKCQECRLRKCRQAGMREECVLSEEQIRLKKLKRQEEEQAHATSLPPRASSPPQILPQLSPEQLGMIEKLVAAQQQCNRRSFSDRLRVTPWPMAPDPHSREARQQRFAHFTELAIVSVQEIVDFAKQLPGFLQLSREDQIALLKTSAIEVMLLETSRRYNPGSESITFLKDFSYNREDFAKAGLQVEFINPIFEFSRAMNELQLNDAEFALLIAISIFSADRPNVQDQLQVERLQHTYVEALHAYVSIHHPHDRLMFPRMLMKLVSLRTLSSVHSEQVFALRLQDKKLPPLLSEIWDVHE
Assay: Agonist activity at human RXRalpha/LXRalpha expressed in human HCT116 cells assessed as reduction in SREBP-mediated transcription activity at 100 nM incubated for 24 hrs by luciferase reporter gene assay relative to bexarotene
Format: cell-based
Settings: 0.1 µM
Method in brief: (§2)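 HCT116 cells co-transfected for 24 h with 100 ng pBP1c(6500)-Luc (about 6500 bp murine SREBP-1c promoter), 10 ng human LXRα and 20 ng renilla. Treated 24 h with compound at 100 nM, alone or with 100 nM TO901317. Luciferase output. Three independent assays in triplicate; bexarotene = 100%.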

| Activity | Structure (SMILES) |
| --- | --- |
| Not Active | C=C(c1ccc(S(=O)(=O)O)cc1)c1cc2c(cc1C)C(C)(C)CCC2(C)C |
| Active | CCN(c1ccc(C(=O)O)cn1)c1cc2c(cc1C)C(C)(C)CCC2(C)C |

System: not listed separately
Assay: Lipid risk index, ratio of agonist activity at human RXRalpha/LXRalpha expressed in human HCT116 cells assessed as reduction in SREBP-mediated transcription activity to agonist activity at human RXRalpha expressed in human HCT116 cells assessed as increase in RXRE-mediated transcription
Settings: not given
Method in brief: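 Lipid risk index: SREBP-promoter luciferase activity (HCT116, LXRα-transfected, 100 nM compound with or without 100 nM TO901317, 24 h) divided by RXRE activity at 100 nM. The SREBP:RXRE ratio for bexarotene is set to 1.0.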

| Structure (SMILES) | Ratio |
| --- | --- |
| CCN(c1ccc(C(=O)O)cn1)c1cc2c(cc1C)C(C)(C)CCC2(C)C | 0.49 - 0.51 |

Biological target: T1, Retinoid X receptor (Homo sapiens)
Assay: Agonist activity at human RXR binding domain and activation domain expressed in human HCT116 cells assessed as rexinoid activity at 1000 nM incubated for 24 hrs by luciferase reporter gene based mammalian two-hybrid assay relative to bexarotene
Format: cell-based
Settings: not given
Method in brief: as §1

| Activity [%] | Structure (SMILES) |
| --- | --- |
| 17 | C=C(c1ccc(S(=O)(=O)O)cc1)c1cc2c(cc1C)C(C)(C)CCC2(C)C |
| 35 to 58 | CCN(c1ccc(C(=O)O)cn1)c1cc2c(cc1C)C(C)(C)CCC2(C)C |

Biological target: T3, Retinoic acid receptor RXR-alpha (Homo sapiens) (UniProt P19793)
T3 sequence (whole entry): T2 sequence (P19793 whole entry)
Assay: Agonist activity at human RXRalpha expressed in human HCT116 cells assessed as increase in RXRE-mediated transcription at 100 nM incubated for 24 hrs by RXRE luciferase reporter gene assay relative to bexarotene
Format: cell-based
Settings: not given
Method in brief: (§3)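 HCT-116 cells (80,000/well) co-transfected for 24 h with 250 ng RXRE-luciferase reporter (DR1 element from the rat cellular retinol binding protein II gene), 25 ng pSG5-human RXRα and 20 ng renilla. Dosed 24 h at 25, 100 or 1000 nM final; ethanol or DMSO vehicle 0.1%. Dual-luciferase read-out. Three independent assays in triplicate; bexarotene = 100%.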

| Activity [%] | Structure (SMILES) |
| --- | --- |
| 68 to 89 | CCN(c1ccc(C(=O)O)cn1)c1cc2c(cc1C)C(C)(C)CCC2(C)C |

Biological target: T1, Retinoid X receptor (Homo sapiens)
Assay: Agonist activity at human RXR binding domain and activation domain expressed in human HCT116 cells assessed as rexinoid activity at 100 nM incubated for 24 hrs by luciferase reporter gene based mammalian two-hybrid assay relative to bexarotene
Format: cell-based
Settings: not given
Method in brief: as §1

| Activity | Structure (SMILES) |
| --- | --- |
| inactive | C=C(c1ccc(S(=O)(=O)O)cc1)c1cc2c(cc1C)C(C)(C)CCC2(C)C |
| 135 to 146% | CCN(c1ccc(C(=O)O)cn1)c1cc2c(cc1C)C(C)(C)CCC2(C)C |

Biological target: T3, Retinoic acid receptor RXR-alpha (Homo sapiens)
Assay: Agonist activity at human RXRalpha expressed in human HCT116 cells assessed as increase in RXRE-mediated transcription incubated for 24 hrs by RXRE luciferase reporter gene assay
Format: cell-based
Settings: not given

| Activity | Structure (SMILES) |
| --- | --- |
| inactive | C=C(c1ccc(S(=O)(=O)O)cc1)c1cc2c(cc1C)C(C)(C)CCC2(C)C |

System: HuT78
Assay: Growth inhibition of human HUT78 cells at 200 nM incubated for 72 hrs by MTS assay relative to bexarotene
Format: functional
Settings: HuT78, 72 h, read-out: GI
Method in brief: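 Hut78 cells in RPMI with 10% FBS at 37°C, 5% CO2. Plated 7,500 cells/well and immediately dosed at 200 nM for 72 h. MTS read at A490; percent inhibition with media control set to 0.0, compared with bexarotene set to 100%. Mean of three independent experiments.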

| Structure (SMILES) | inhibition of growth at 0.2 µM [%] |
| --- | --- |
| CCN(c1ccc(C(=O)O)cn1)c1cc2c(cc1C)C(C)(C)CCC2(C)C | > 85 |

Biological target: T4, Retinoid X receptor (Homo sapiens, UniProt P28702+P48443+P19793)
T4 sequence (P28702 whole entry): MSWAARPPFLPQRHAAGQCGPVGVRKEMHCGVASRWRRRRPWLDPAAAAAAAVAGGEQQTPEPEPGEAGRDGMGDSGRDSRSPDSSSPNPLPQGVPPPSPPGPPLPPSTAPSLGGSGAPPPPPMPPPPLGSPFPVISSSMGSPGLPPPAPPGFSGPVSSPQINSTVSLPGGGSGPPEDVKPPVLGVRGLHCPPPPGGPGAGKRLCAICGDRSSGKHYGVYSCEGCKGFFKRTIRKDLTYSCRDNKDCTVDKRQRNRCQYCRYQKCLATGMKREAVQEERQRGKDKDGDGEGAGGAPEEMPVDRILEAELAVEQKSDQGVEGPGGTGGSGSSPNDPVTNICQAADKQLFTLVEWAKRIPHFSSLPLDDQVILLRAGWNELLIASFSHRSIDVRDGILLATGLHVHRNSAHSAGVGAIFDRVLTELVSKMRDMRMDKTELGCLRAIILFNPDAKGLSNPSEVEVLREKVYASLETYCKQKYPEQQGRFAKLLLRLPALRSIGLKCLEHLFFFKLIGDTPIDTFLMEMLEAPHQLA
T4 sequence (P48443 whole entry): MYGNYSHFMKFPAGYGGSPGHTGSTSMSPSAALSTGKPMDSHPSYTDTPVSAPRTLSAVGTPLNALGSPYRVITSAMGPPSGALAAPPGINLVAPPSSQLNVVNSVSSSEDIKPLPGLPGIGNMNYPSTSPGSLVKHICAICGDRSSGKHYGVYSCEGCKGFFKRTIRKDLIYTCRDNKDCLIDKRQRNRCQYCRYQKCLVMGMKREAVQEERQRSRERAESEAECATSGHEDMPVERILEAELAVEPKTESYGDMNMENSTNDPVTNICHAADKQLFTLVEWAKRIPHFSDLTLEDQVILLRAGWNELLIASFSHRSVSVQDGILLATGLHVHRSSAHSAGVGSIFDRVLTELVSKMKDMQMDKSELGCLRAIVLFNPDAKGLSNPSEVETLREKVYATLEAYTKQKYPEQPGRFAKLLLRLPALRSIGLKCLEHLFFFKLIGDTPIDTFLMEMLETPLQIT
T4 sequence (P19793 whole entry): T2 sequence (P19793 whole entry)
Assay: Agonist activity at human RXR binding domain and activation domain expressed in human HCT116 cells assessed as rexinoid activity incubated for 24 hrs by luciferase reporter gene based mammalian two-hybrid assay
Format: cell-based
Settings: not given

| EC50 [µM] | Structure (SMILES) |
| --- | --- |
| 18.2 | C=C(c1ccc(S(=O)(=O)O)cc1)c1cc2c(cc1C)C(C)(C)CCC2(C)C |
| 0.0138 | CCN(c1ccc(C(=O)O)cn1)c1cc2c(cc1C)C(C)(C)CCC2(C)C |

Biological target: T3, Retinoic acid receptor RXR-alpha (Homo sapiens)
Assay: Agonist activity at human RXRalpha expressed in human HCT116 cells assessed as increase in RXRE-mediated transcription at 25 nM incubated for 24 hrs by RXRE luciferase reporter gene assay relative to bexarotene
Format: cell-based
Settings: not given
Method in brief: as §3

| Activity [%] | Structure (SMILES) |
| --- | --- |
| 27 to 66 | CCN(c1ccc(C(=O)O)cn1)c1cc2c(cc1C)C(C)(C)CCC2(C)C |

Biological target: T3, Retinoic acid receptor RXR-alpha (Homo sapiens)
Assay: Agonist activity at human RXRalpha expressed in human HCT116 cells assessed as increase in RXRE-mediated transcription at 1000 nM incubated for 24 hrs by RXRE luciferase reporter gene assay relative to bexarotene
Format: cell-based
Settings: not given
Method in brief: as §3

| Activity [%] | Structure (SMILES) |
| --- | --- |
| 20 to 43 | CCN(c1ccc(C(=O)O)cn1)c1cc2c(cc1C)C(C)(C)CCC2(C)C |

System: not listed separately
Assay: Mutagenicity in Saccharomyces cerevisiae D7 assessed as induction of mutagenesis by measuring forward and reverse mutations up to 0.1 mg/mL
Format: toxicity
Settings: not given

| Structure (SMILES) | Activity |
| --- | --- |
| C=C(c1ccc(S(=O)(=O)O)cc1)c1cc2c(cc1C)C(C)(C)CCC2(C)C | Non-Toxic |
| CCN(c1ccc(C(=O)O)cn1)c1cc2c(cc1C)C(C)(C)CCC2(C)C | Non-Toxic |

Biological target: T2, Retinoic acid receptor RXR-alpha/oxysterols receptor LXR-alpha
Assay: Agonist activity at human RXRalpha/LXRalpha expressed in human HCT116 cells assessed as reduction in SREBP-mediated transcription activity at 100 nM incubated for 24 hrs by luciferase reporter gene assay in presence of 100 nM LXR agonist TO901317 relative to bexarotene
Format: cell-based
Set-up: scale not given: the % may be the effect or the level left
Settings: 0.1 µM
Method in brief: as §2

| Activity [%] | Structure (SMILES) |
| --- | --- |
| 13 to 17 | CCN(c1ccc(C(=O)O)cn1)c1cc2c(cc1C)C(C)(C)CCC2(C)C |

Biological target: T1, Retinoid X receptor (Homo sapiens)
Assay: Antagonist activity against human RXR binding domain and activation domain expressed in human HCT116 cells assessed as reduction in bexarotene-induced rexinoid activity incubated for 24 hrs by luciferase reporter gene based mammalian two-hybrid assay
Format: cell-based
Settings: not given

| Activity | Structure (SMILES) |
| --- | --- |
| Dose-dependent effect | C=C(c1ccc(S(=O)(=O)O)cc1)c1cc2c(cc1C)C(C)(C)CCC2(C)C |
